According to ChEMBL document CHEMBL1255368, “Posaconazole against Candida glabrata isolates with various susceptibilities to fluconazole” (2008):
In brackets after ≈: the same amount, converted by molar mass. Activity calls are given as the source filed them.

Experiments:
Candida parapsilosis [1] = assay: Fungistatic activity against Candida parapsilosis ATCC 22019 assessed as 99.9% reduction of int initial fungal load at 0.5 times MIC after 48 hrs using colony count method by time-kill method; format: functional, organism-based
Nakaseomyces glabratus [2] = assay: Antifungal activity against Candida glabrata isolate 4370 after 48 hrs by microdilution method; format: functional
In short: (§1)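 CLSI M27-A2 broth microdilution. Final ranges: POS, CAS, AMB 0.0078–8.0 μg/ml; FLC 0.125–64 μg/ml. Incubated at 35°C, read at 24 and 48 h by OD490. MIC for POS, FLC, CAS: first concentration giving 50% lower turbidity than control; for AMB: 90% lower. Run in quintuplicate; C. parapsilosis ATCC 22019 as quality control.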

Nakaseomyces glabratus [3] = assay: Antifungal activity against Candida glabrata isolate 4293 after 48 hrs by microdilution method; format: functional; in short: as §1
Nakaseomyces glabratus [4] = assay: (§2) Antifungal activity against 2.44 x 10^8 CFU fluconazole-susceptible Candida glabrata isolate 4293 infected neutropenic CD1 mouse disseminated candidiasis model assessed as reduction in kidney tissue fungal burden at 1 mg/kg/day, ip administered 24 hrs post infection measured 7 days post infection by colony count method; format: functional, organism-based
In short: (§3)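 Neutropenia induced in male CD1 mice (25 g) with cyclophosphamide 200 mg/kg i.p. on days −4, +1 and +4. Mice were infected i.v. via the tail vein (0.2 ml). Drug was given i.p. at […], starting 24 h post-challenge, for 6 consecutive days. Kidney pairs were homogenized on day 7 and plated on Sabouraud dextrose agar for CFU counts. Groups had 7–8 mice.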

Nakaseomyces glabratus [5] = assay: Fungistatic activity against Candida glabrata 4370 assessed as 99.9% reduction of int initial fungal load at 8 times MIC after 48 hrs using colony count method by time-kill method; format: functional, organism-based
In short: (§4)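 0.5 McFarland suspension from a 48-h plate, diluted 1:10 into MOPS-buffered RPMI 1640 with drug at 0.5× or 8× MIC. Shaken at 35°C; sampled at 0, 2, 4, 8 and 24 h, serially diluted and plated in triplicate on Sabouraud agar for 48 h at 35°C. Detection limit 20 CFU/ml; fungicidal = 99.9% fall from initial inoculum. Each isolate tested at least twice.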

Nakaseomyces glabratus [6] = assay: Fungicidal activity against Candida glabrata isolate 4205 assessed as 99.9% reduction of initial fungal load at 8 times MIC […] using colony count method by time-kill method; format: functional, organism-based
In short: (§5)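 Time-kill assay. The inoculum was set to 0.5 McFarland in water and diluted 1:10 into MOPS-buffered RPMI 1640 with drug at 0.5× or 8× MIC, then shaken at 35°C. Samples were taken at 0, 2, 4, 8 and 24 h, serially diluted and plated in triplicate on Sabouraud agar, with 48 h at 35°C. Detection limit was 20 CFU/ml. Fungicidal was defined as a 99.9% drop from the initial inoculum. Each isolate was tested at least twice.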

Nakaseomyces glabratus [7] = assay: Fungicidal activity against Candida glabrata isolate 4293 assessed as 99.9% reduction of initial fungal load at 8 times MIC […] using colony count method by time-kill method; format: functional, organism-based
Nakaseomyces glabratus [8] = assay: Fungistatic activity against Candida glabrata 4370 assessed as 99.9% reduction of int initial fungal load at 0.5 times MIC after 48 hrs using colony count method by time-kill method; format: functional, organism-based; in short: as §4
Nakaseomyces glabratus [9] = assay: Antifungal activity against Candida glabrata isolate 4198 after 48 hrs by microdilution method; format: functional; settings: isolate 4198, 48 h; in short: as §1
Candida parapsilosis [10] = assay: Fungistatic activity against Candida parapsilosis ATCC 22019 assessed as 99.9% reduction of int initial fungal load at 8 times MIC after 48 hrs using colony count method by time-kill method; format: functional, organism-based
Nakaseomyces glabratus [11] = assay: Fungistatic activity against Candida glabrata isolate 4293 assessed as 99.9% reduction of initial fungal load at 0.5 times MIC after 48 hrs using colony count method by time-kill method; format: functional, organism-based; in short: as §4
Nakaseomyces glabratus [12] = assay: Fungistatic activity against Candida glabrata isolate 4198 assessed as 99.9% reduction of initial fungal load at 0.5 times MIC after 48 hrs using colony count method by time-kill method; format: functional, organism-based; in short: as §4
Candida parapsilosis [13] = assay: Antifungal activity against Candida parapsilosis ATCC 22019 after 48 hrs by microdilution method; format: functional; settings: Lodderomyces parapsilosis, ATCC 22019, 48 h; in short: as §1
Nakaseomyces glabratus [14] = assay: Antifungal activity against Candida glabrata isolate 4205 after 48 hrs by microdilution method; format: functional; in short: as §1
Nakaseomyces glabratus [15] = assay: as §2, with “1.04” for “2.44”; format: functional, organism-based; in short: as §3
Nakaseomyces glabratus [16] = assay: Fungicidal activity against Candida glabrata isolate 4198 assessed as 99.9% reduction of initial fungal load at 8 times MIC after 48 hrs using colony count method by time-kill method; format: functional, organism-based; settings: in the assay text read “after 24 hrs” for “after 48 hrs”; in short: as §5
Nakaseomyces glabratus [17] = assay: Fungistatic activity against Candida glabrata isolate 4205 assessed as 99.9% reduction of initial fungal load at 0.5 times MIC after 48 hrs using colony count method by time-kill method; format: functional, organism-based; in short: as §4
Nakaseomyces glabratus [18] = assay: Antifungal activity against Candida glabrata isolate 4198 after 24 hrs by microdilution method; format: functional; settings: isolate 4198, 24 h; in short: as §1
Nakaseomyces glabratus [19] = assay: Antifungal activity against Candida glabrata isolate 4293 after 24 hrs by microdilution method; format: functional
In short: (§6)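 CLSI M27-A2 broth microdilution. Final drug ranges were 0.0078–8.0 μg/ml for POS, CAS and AMB, and 0.125–64 μg/ml for FLC. Plates were incubated at 35°C and read by OD490 at 24 h. The MIC was the first concentration giving 50% turbidity reduction versus control (POS, FLC, CAS) or 90% (AMB). Run in quintuplicate.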

Nakaseomyces glabratus [20] = assay: Antifungal activity against Candida glabrata isolate 4370 after 24 hrs by microdilution method; format: functional; in short: as §1
Nakaseomyces glabratus [21] = assay: Antifungal activity against Candida glabrata isolate 4205 after 24 hrs by microdilution method; format: functional; in short: as §1
Candida parapsilosis [22] = assay: Antifungal activity against Candida parapsilosis ATCC 22019 after 24 hrs by microdilution method; format: functional; settings: Lodderomyces parapsilosis, ATCC 22019, 24 h; in short: as §6
Nakaseomyces glabratus [23] = assay: Fungistatic activity against Candida glabrata isolate 4205 assessed as 99.9% reduction of initial fungal load at 8 times MIC after 48 hrs using colony count method by time-kill method; format: functional, organism-based
Nakaseomyces glabratus [24] = assay: (§7) Antifungal activity against fluconazole-resistant Candida glabrata isolate 4198 infected neutropenic CD1 mouse disseminated candidiasis model assessed as reduction in kidney tissue fungal burden at 30 mg/kg/day, po administered 24 hrs post infection measured 7 days post infection by colony count method; format: functional, organism-based
In short: (§8)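 Male CD1 mice (25 g) made neutropenic with cyclophosphamide 200 mg/kg i.p. on days −4, +1 and +4, then infected i.v. via the lateral tail vein (0.2 ml). Dosing started 24 h post-challenge, once daily for 6 days, 0.2 ml: POS by oral gavage, FLC i.p. On day 7, homogenized kidneys (entire organ) plated on Sabouraud agar; CFU per kidney pair; 7–8 mice per group.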

Nakaseomyces glabratus [25] = assay: as §2, with “against 1.04” for “against 2.44”, “at 30” for “at 1”, “mg/kg/day, po” for “mg/kg/day, ip”; format: functional, organism-based; in short: as §8
Nakaseomyces glabratus [26] = assay: Fungistatic activity against Candida glabrata isolate 4293 assessed as 99.9% reduction of initial fungal load at 8 times MIC after 48 hrs using colony count method by time-kill method; format: functional, organism-based; in short: as §4
Nakaseomyces glabratus [27] = assay: as §2, with “at 25” for “at 1”; format: functional, organism-based; in short: as §8
Nakaseomyces glabratus [28] = assay: Fungistatic activity against Candida glabrata isolate 4198 assessed as 99.9% reduction of initial fungal load at 8 times MIC after 48 hrs using colony count method by time-kill method; format: functional, organism-based; in short: as §4
Nakaseomyces glabratus [29] = assay: as §7, with “fluconazole-susceptible” for “fluconazole-resistant”, “4205” for “4198”; format: functional, organism-based; in short: as §8
Nakaseomyces glabratus [30] = assay: as §2, with “at 15” for “at 1”, “mg/kg/day, po” for “mg/kg/day, ip”; format: functional, organism-based; in short: as §8
Nakaseomyces glabratus [31] = assay: as §2, with “against 1.04” for “against 2.44”, “at 25” for “at 1”; format: functional, organism-based

| Structure (SMILES) | Activity (Candida parapsilosis [1]) | MIC (Nakaseomyces glabratus [2]) [µg/mL] | MIC (Nakaseomyces glabratus [3]) [µg/mL] | Activity (Nakaseomyces glabratus [4]) | Activity (Nakaseomyces glabratus [5]) | Activity (Nakaseomyces glabratus [6]) | Activity (Nakaseomyces glabratus [7]) | Activity (Nakaseomyces glabratus [8]) | MIC (Nakaseomyces glabratus [9]) [µg/mL] | Activity (Candida parapsilosis [10]) | Activity (Nakaseomyces glabratus [11]) | Activity (Nakaseomyces glabratus [12]) | MIC (Candida parapsilosis [13]) [µg/mL] | MIC (Nakaseomyces glabratus [14]) [µg/mL] | Activity (Nakaseomyces glabratus [15]) | Activity (Nakaseomyces glabratus [16]) | Activity (Nakaseomyces glabratus [17]) | Activity (Nakaseomyces glabratus [23]) | Activity (Nakaseomyces glabratus [24]) | Activity (Nakaseomyces glabratus [26]) | also measured |
| --- | --- | --- | --- | --- | --- | --- | --- | --- | --- | --- | --- | --- | --- | --- | --- | --- | --- | --- | --- | --- | --- |
| C[C@@H]1[C@H](O)[C@@H](C)/C=C/C=C/C=C/C=C/C=C/C=C/C=C/[C@H](O[C@@H]2O[C@H](C)[C@@H](O)[C@H](N)[C@@H]2O)C[C@@H]2O[C@](O)(C[C@@H](O)C[C@@H](O)[C@H](O)CC[C@@H](O)C[C@@H](O)CC(=O)O[C@H]1C)C[C@H](O)[C@H]2C(=O)O [AMPHOTERICIN B] | Active | 1 (≈ 1.08 µM) | 0.5 (≈ 0.541 µM) | Active | Active | Active | Active | Active | 0.5 (≈ 0.541 µM) | Active | Active | Active | 1 (≈ 1.08 µM) | 0.5 (≈ 0.541 µM) | Active | Active | Active | – | – | – | – |
| CC[C@H](C)C[C@H](C)CCCCCCCCC(=O)N[C@H]1C[C@@H](O)[C@@H](NCCN)NC(=O)[C@@H]2[C@@H](O)CCN2C(=O)[C@H]([C@H](O)CCN)NC(=O)[C@H]([C@H](O)[C@@H](O)c2ccc(O)cc2)NC(=O)[C@@H]2C[C@@H](O)CN2C(=O)[C@H]([C@@H](C)O)NC1=O [CASPOFUNGIN] | Active | – | – | Active | – | inactive | inactive | Active | – | – | Active | Active | – | – | Active | inactive | Active | – | – | – | MIC (Nakaseomyces glabratus [18]): 0.25 µg/mL (≈ 0.229 µM); MIC (Nakaseomyces glabratus [19]): ≤ 0.03 µg/mL; MIC (Nakaseomyces glabratus [20]): 0.125 µg/mL (≈ 0.114 µM); MIC (Nakaseomyces glabratus [21]): 0.25 µg/mL (≈ 0.229 µM); MIC (Candida parapsilosis [22]): 0.25 µg/mL (≈ 0.229 µM) |
| CC[C@@H]([C@H](C)O)n1ncn(-c2ccc(N3CCN(c4ccc(OC[C@@H]5CO[C@@](Cn6cncn6)(c6ccc(F)cc6F)C5)cc4)CC3)cc2)c1=O [POSACONAZOLE] | Active | 0.06 (≈ 0.0856 µM) | 0.25 (≈ 0.357 µM) | – | Active | – | – | Active | 0.5 (≈ 0.713 µM) | Active | Active | Active | ≤ 0.03 | ≤ 0.03 | inactive | – | Active | Active | Active | Active | Activity (Nakaseomyces glabratus [25]): Active; Activity (Nakaseomyces glabratus [27]): Active; Activity (Nakaseomyces glabratus [28]): Active; Activity (Nakaseomyces glabratus [29]): Active; Activity (Nakaseomyces glabratus [30]): Active; Activity (Nakaseomyces glabratus [31]): Active |
| OC(Cn1cncn1)(Cn1cncn1)c1ccc(F)cc1F [FLUCONAZOLE] | Active | 16 (≈ 52.2 µM) | 32 (≈ 104 µM) | Active | Active | – | – | Active | > 64 | Active | Active | Active | 4 (≈ 13.1 µM) | 1 (≈ 3.27 µM) | – | – | Active | Active | inactive | Active | Activity (Nakaseomyces glabratus [27]): Active; Activity (Nakaseomyces glabratus [28]): Active; Activity (Nakaseomyces glabratus [29]): Active; Activity (Nakaseomyces glabratus [31]): inactive |
